Assay results reported in ChEMBL document CHEMBL1143979, “1-, 3- and 8-substituted-9-deazaxanthines as potent and selective antagonists at the human A2B adenosine receptor” (Bioorg Med Chem, 2008).

Experiments:
Adenosine receptor A2b = molecular target: T1, Adenosine receptor A2b (Homo sapiens, UniProt P29275); test: Displacement of [3H]DPCPX from human adenosine A2B receptor expressed in HEK293 cells; assay type: cell-based; conditions: read-out: Log Ki (converted)
T1 sequence (P29275 whole entry): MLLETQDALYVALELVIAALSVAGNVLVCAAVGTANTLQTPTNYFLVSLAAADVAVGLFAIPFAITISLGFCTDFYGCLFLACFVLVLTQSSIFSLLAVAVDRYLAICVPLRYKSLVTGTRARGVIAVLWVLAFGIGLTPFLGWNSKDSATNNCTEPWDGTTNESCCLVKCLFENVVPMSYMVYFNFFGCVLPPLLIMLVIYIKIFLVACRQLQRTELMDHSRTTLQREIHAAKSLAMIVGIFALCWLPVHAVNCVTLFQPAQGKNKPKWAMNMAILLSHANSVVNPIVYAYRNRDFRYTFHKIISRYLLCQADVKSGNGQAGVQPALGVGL

Adenosine receptor A2a [1] = molecular target: T2, Adenosine receptor A2a (Homo sapiens, UniProt P29274); test: Displacement of [3H]ZM-241385 from human adenosine A2A receptor expressed in CHO cells at 1 uM; assay type: cell-based
T2 sequence (P29274 whole entry): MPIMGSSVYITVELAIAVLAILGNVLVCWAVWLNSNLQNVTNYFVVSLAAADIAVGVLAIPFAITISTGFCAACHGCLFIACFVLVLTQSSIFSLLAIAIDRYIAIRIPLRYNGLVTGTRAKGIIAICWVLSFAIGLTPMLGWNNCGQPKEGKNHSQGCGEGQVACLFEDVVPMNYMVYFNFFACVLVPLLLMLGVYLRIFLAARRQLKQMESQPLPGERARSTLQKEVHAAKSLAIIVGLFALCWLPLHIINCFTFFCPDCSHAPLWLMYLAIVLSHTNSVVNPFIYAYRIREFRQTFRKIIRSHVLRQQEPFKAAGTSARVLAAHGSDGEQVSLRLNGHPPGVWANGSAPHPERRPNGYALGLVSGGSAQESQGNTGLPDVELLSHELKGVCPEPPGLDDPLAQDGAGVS
In short: (§1)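 Competition binding at cloned human receptors: [3H]DPCPX for A1 and A2B, [3H]ZM241385 for A2A, [3H]NECA for A3. Screening compounds are reported as % radioligand displacement at one concentration. SEM below 10%.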

[2] = molecular target: T3, Adenosine receptor A2b (Homo sapiens) (UniProt P29275); test: Displacement of [3H]DPCPX from human adenosine A2B receptor expressed in HEK293 cells at 0.1 uM; assay type: cell-based; in short: as §1
T3 sequence (whole entry): T1 sequence (P29275 whole entry)

Adenosine receptor A2a [3] = molecular target: T2, Adenosine receptor A2a; test: Displacement of [3H]ZM-241385 from human adenosine A2A receptor expressed in CHO cells at 0.1 uM; assay type: cell-based; in short: as §1
Adenosine receptor A1 = molecular target: T4, Adenosine receptor A1 (Homo sapiens, UniProt P30542); test: Displacement of [3H]DPCPX from human adenosine A1 receptor expressed in CHO cells; assay type: cell-based; in short: as §1
T4 sequence (P30542 whole entry): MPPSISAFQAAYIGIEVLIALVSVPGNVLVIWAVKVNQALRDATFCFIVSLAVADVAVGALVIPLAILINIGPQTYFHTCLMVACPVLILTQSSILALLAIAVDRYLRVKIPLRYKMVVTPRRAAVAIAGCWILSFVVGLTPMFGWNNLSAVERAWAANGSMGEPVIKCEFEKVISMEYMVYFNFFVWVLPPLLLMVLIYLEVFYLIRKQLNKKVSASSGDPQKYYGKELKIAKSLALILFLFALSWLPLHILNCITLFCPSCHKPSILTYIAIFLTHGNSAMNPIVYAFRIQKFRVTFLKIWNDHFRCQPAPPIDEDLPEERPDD

Adenosine receptor A2a [4] = molecular target: T2, Adenosine receptor A2a; test: Displacement of [3H]ZM-241385 from human adenosine A2A receptor expressed in CHO cells; assay type: cell-based; in short: as §1
Homo sapiens = species: Homo sapiens; test: Selectivity index, ratio for human adenosine A2A receptor to human adenosine A2B receptor
[5] = molecular target: T5, Adenosine receptor A3 (Homo sapiens) (UniProt P0DMS8); test: Displacement of [3H]NECA from human adenosine A3 receptor expressed in CHO cells at 1 uM; assay type: cell-based; in short: as §1
T5 sequence (whole entry): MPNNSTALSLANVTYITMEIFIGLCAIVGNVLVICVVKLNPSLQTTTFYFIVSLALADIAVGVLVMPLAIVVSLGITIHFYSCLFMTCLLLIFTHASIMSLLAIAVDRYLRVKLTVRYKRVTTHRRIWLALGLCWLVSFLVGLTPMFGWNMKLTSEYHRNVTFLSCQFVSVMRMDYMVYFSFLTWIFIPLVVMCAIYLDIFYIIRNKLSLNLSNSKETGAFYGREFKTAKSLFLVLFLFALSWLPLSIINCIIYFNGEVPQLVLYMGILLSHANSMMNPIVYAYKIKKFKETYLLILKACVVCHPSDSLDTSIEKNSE

[6] = Antagonist activity at adenosine A2B receptor in guinea pig thoracic aorta smooth muscle; assay type: functional, tissue-based, Cavia porcellus
In short: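 Isolated guinea pig thoracic aorta smooth muscle (A2B). Cumulative NECA concentration–response curves were run without and with antagonist. Antagonism is read as a parallel rightward shift with no loss of maximum, and reported as pA2.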

Adenosine receptor A2a [7] = molecular target: Adenosine receptor A2a (Rattus norvegicus, UniProt P30543); test: Antagonist activity at adenosine A2A receptor in Sprague-Dawley rat aorta smooth muscle; assay type: functional, tissue-based; conditions: read-out: pA2 (converted)
Chain of Adenosine receptor A2a (Rattus norvegicus, UniProt P30543) (P30543 whole entry): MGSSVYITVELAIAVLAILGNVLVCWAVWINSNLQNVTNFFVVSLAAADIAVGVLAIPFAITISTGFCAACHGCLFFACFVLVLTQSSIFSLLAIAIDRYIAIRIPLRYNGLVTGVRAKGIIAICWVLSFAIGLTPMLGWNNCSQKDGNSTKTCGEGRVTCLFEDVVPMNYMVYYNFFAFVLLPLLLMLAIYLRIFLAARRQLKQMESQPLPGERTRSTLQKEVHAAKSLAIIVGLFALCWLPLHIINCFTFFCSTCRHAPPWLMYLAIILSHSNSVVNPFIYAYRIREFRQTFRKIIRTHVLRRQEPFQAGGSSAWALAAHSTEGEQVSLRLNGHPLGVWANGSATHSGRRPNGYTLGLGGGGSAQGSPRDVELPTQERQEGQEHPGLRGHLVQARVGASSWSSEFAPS
In short: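 Isolated aorta from male Sprague–Dawley rats (200–250 g) for A2A receptors. Cumulative NECA agonist concentration–response curves were run without and with antagonist, and antagonist potency is given as pA2.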

Adenosine receptor A2a [8] = molecular target: T2, Adenosine receptor A2a; test: Antagonist activity at human adenosine A2A receptor expressed in CHO cells by cAMP assay; assay type: functional, cell-based
In short: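 cAMP assay in CHO cells transfected with human A2A receptor. Cumulative NECA concentration–response curves were run alone and with antagonist, and potency is expressed as pA2.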

[9] = molecular target: T3, Adenosine receptor A2b (Homo sapiens); test: Antagonist activity at human adenosine A2B receptor expressed in HEK293 cells by cAMP assay; assay type: functional, cell-based
In short: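 cAMP assay in HEK-293 cells with endogenous human A2B receptor expression. NECA cumulative concentration–response curves were run in the absence and presence of antagonist, and the parallel rightward shift gives pA2.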

| SMILES | Ki (Adenosine receptor A2b) | Activity (Adenosine receptor A2a [3]) | Ki (Adenosine receptor A2a [4]) | Ratio (Homo sapiens) | other results |
| --- | --- | --- | --- | --- | --- |
| Cn1c(=O)c2[nH]c(-c3ccc(OCC(=O)N4CCN(c5c(Cl)cncc5Cl)CC4)cc3)cc2n(C)c1=O | 7.08 nM |  |  |  | Activity (Adenosine receptor A2a [1]): 21% |
| Cn1c(=O)c2[nH]c(-c3ccc(OC(C)(C)C(=O)N4CCC(c5ccccc5)(c5ccccc5)CC4)cc3)cc2n(C)c1=O |  | 8% |  |  | Activity [2]: 34% |
| Cn1c(=O)c2[nH]c(-c3ccc(OCC(=O)N4CCc5ccccc5C4)cc3)cc2n(C)c1=O | 8.71 nM |  | 427 nM | 49 | Ki (Adenosine receptor A1): 363 nM; Activity [5]: 15%; pA2 [6]: 7.89; Kb (Adenosine receptor A2a [7]): 501 nM; Activity (Adenosine receptor A2a [8]): Dose-dependent effect; Activity [9]: Dose-dependent effect |
| COc1ccc(N2CCN(C(=O)COc3ccc(-c4cc5c([nH]4)c(=O)n(C)c(=O)n5C)c(OC)c3)CC2)cc1 |  | 1% |  |  | Activity [2]: 30% |
| COc1cc(OCC(=O)N2CCC(c3ccccc3)CC2)ccc1-c1cc2c([nH]1)c(=O)n(C)c(=O)n2C | 891 nM |  |  |  | Activity (Adenosine receptor A2a [1]): 3% |
| Cn1c(=O)c2[nH]c(-c3ccc(OCC(=O)N4CCN(c5ccc(C(F)(F)F)cc5)CC4)cc3)cc2n(C)c1=O | 4.17 nM |  | 132 nM | 31.6 |  |
| Cn1c(=O)c2[nH]c(-c3ccc(OCC(=O)N4CCN(c5ncccn5)CC4)cc3)cc2n(C)c1=O | 13.5 nM |  | 417 nM | 30.9 |  |
| CCCn1c(=O)c2[nH]c(-c3ccc(OCC(=O)N4CCC(c5ccccc5)CC4)cc3)cc2n(CCC)c1=O | 20.9 nM |  | 589 nM | 28.2 |  |
| CCCn1c(=O)c2[nH]c(-c3ccc(OCC(=O)N4CCN(c5cnccn5)CC4)cc3)cc2n(CCC)c1=O | 100 nM | 11% |  |  |  |
| Cn1c(=O)c2[nH]c(-c3ccc(OCC(=O)N4CCC(c5ccccc5)(c5ccccc5)CC4)cc3)cc2n(C)c1=O | 9.55 nM |  |  |  | Activity (Adenosine receptor A2a [1]): 28% |
| CCCn1c(=O)n(C)c(=O)c2[nH]c(-c3ccc(OCC(=O)N4CCC(c5ccc(OC)cc5)CC4)cc3)cc21 | 9.12 nM |  | 398 nM | 43.7 |  |
| O=C(COc1ccc(-c2cc3c([nH]2)c(=O)n(CC(F)(F)F)c(=O)n3CC(F)(F)F)cc1)N1CCN(c2ccccc2)CC1 |  | 3% |  |  | Activity [2]: 32% |
| Cn1c(=O)c2[nH]c(-c3ccc(OCC(=O)N4CCN(c5ccc(Cl)cc5)CC4)cc3)cc2n(C)c1=O | 3.39 nM |  | 398 nM | 117 |  |
